A selection: hits, their analogues and other compounds. The true share with any hit is near 2.9%.
E-selectin induc = induces E-selectin expression in human endothelial cells. P16581. HUVEC E-selectin immunofluorescence imaging; normalized: neutral wells 0, TNF-alpha wells 100. activation, % at 7.58 µM. hit rate 0.37% among 260,000. AID 686992;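 active = mean E-selectin-positive cell signal at least 10% of the positive control, reached in at least 60% of replicates, without over 20% cell loss; inconclusive = no rule given, readout overlaps actives, possibly toxicity-flagged; inactive = the rest, including those meeting only one limit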
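System: HUVEC / Compound: single concentration / Signal: immunofluorescence imaging / Read-out: percent E-selectin-positive cells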
SIRT5 block = inhibitors of human sirtuin-5 desuccinylase; Purified SirT5, succinyl-peptide AMC, trypsin-coupled fluorescence; Q9NXA8; hit rate 1.1% among 330,000; inhibition, % at 15 µM; in the data active = inhibition above about 15%; inconclusive = no clear call, values can overlap the other calls
Target sequence (Q9NXA8 whole entry, looked up): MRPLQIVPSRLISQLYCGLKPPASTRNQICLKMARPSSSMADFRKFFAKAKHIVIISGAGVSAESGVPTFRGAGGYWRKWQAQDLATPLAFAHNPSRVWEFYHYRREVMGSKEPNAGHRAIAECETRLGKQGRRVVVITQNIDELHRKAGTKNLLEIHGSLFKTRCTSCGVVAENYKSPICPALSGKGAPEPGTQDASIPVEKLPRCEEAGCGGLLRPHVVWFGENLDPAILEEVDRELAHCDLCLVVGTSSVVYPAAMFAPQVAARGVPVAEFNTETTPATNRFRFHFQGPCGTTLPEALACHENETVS
DENV2 CPE = protects cells from dengue virus 2 cytopathic effect; hit rate 1.7% among 350,000; DENV2-infected cells, cytopathic effect rescue, plate reader; CPE inhibition, % at 9.99 µM; AID 651640; in the data active = CPE inhibition above about 20%, passing the limit was not always enough; inconclusive = no clear call, values can overlap the other calls; tested in BHK-21 cells;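 also: 0% = median of neutral control wells and 100% = median of positive control wells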
Numbers without * were called inactive; ! = not confirmed by another sample.

How did CCN1CCN(c2nc3c(c(=O)[nH]c(=O)n3C)n2CCCc2ccccc2)CC1 do in these assays?
SIRT5 block: -2; DENV2 CPE: -3

How did Cc1cccc(C)c1NC(=O)c1ccc2c(c1)CCN2S(C)(=O)=O do in these assays?
SIRT5 block: -4; DENV2 CPE: 2

Results for COc1ccc(S(=O)(=O)N(C)C[C@H]2OCCCC[C@@H](C)Oc3ccc(NS(=O)(=O)c4ccc(F)cc4)cc3C(=O)N([C@H](C)CO)C[C@@H]2C)cc1 ?
E-selectin induc: 0; SIRT5 block: 4; DENV2 CPE: 2

Results for COc1ccc(S(=O)(=O)N(C)C[C@H]2Oc3ccc(NC(=O)C4CCCCC4)cc3CC(=O)N([C@H](C)CO)C[C@@H]2C)cc1 ?
E-selectin induc: 0; SIRT5 block: 4; DENV2 CPE: -7

How did CO[C@H]1CN(C)C(=O)c2cc(NC(=O)Nc3ccc(C(F)(F)F)cc3)ccc2OC[C@H](C)NC[C@H]1C do in these assays?
E-selectin induc: 0; SIRT5 block: 4; DENV2 CPE: -3

Results for CSCCC(NC(=O)c1ccccc1Cl)C(=O)NCC(c1ccc(F)cc1)N1CCOCC1 (centres undefined) ?
SIRT5 block: -3; DENV2 CPE: -2

What do the screens show for `Cc1ccc(NS(=O)(=O)c2ccc(C(=O)NCCCN3CCCC3=O)cc2)cc1C`?
SIRT5 block: -1; DENV2 CPE: 0

What do the screens show for `COc1ccc2ccccc2c1/C=N/NC(=O)c1ccccc1F`?
SIRT5 block: -3; DENV2 CPE: 44*

Results for CN(C)/C=C1\Oc2ccc3ccccc3c2C1=O ?
SIRT5 block: 112*; DENV2 CPE: -3

Results for NC(=O)CC(NC(=O)c1cccc(Br)c1)c1ccc(NCC2CC2)c([N+](=O)[O-])c1 (centres undefined) ?
E-selectin induc: 0; SIRT5 block: -1; DENV2 CPE: -9

Results for O=[N+]([O-])c1ccc2ncnc(N3CCN(Cc4ccc5c(c4)OCO5)CC3)c2c1 ?
E-selectin induc: -2; SIRT5 block: 0; DENV2 CPE: -10

What do the screens show for `O=C(NCc1ccccn1)[C@@H]1CCCN1C(=O)[C@@H]1CCCN1C(=O)c1c(F)cccc1F`?
E-selectin induc: 0; SIRT5 block: -4; DENV2 CPE: inconclusive

Results for C[C@H](CO)N1C[C@H](C)[C@H](CN(C)S(=O)(=O)c2ccc(Cl)cc2)OCCCC[C@H](C)Oc2ccc(NC(=O)Nc3ccc(C(F)(F)F)cc3)cc2C1=O ?
E-selectin induc: 0; DENV2 CPE: 5

Results for CC(C)(C)OC(=O)N[C@@H]1C=CC(=O)C1 ?
E-selectin induc: 0; DENV2 CPE: -11

Results for CC(C)NC(=O)Nc1ccc2c(c1)CC(=O)N([C@H](C)CO)C[C@H](C)[C@@H](CN(C)Cc1ccc(C(=O)O)cc1)O2 ?
E-selectin induc: 39*; SIRT5 block: -4; DENV2 CPE: inconclusive

How did CN(Cc1ccccc1)C(=O)c1[nH]cnc1C(=O)Nc1ccc(Br)cc1F do in these assays?
E-selectin induc: 0; SIRT5 block: 18*; DENV2 CPE: 0

How did COc1ccccc1NC(=O)CSc1nnc(CC(=O)Nc2ccccc2C)n1C do in these assays?
E-selectin induc: 0; SIRT5 block: -3; DENV2 CPE: -4

How did CO[C@H]1CN(C)C(=O)c2cc(NC(C)=O)ccc2OC[C@@H](C)N(C(=O)CN(C)C)C[C@H]1C do in these assays?
E-selectin induc: 0; SIRT5 block: 2; DENV2 CPE: 3

Results for COc1ccccc1NCC(=O)Nc1cc(S(=O)(=O)N2CCOCC2)ccc1N1CCOCC1 ?
E-selectin induc: 0; SIRT5 block: 1; DENV2 CPE: -3

Results for Cc1noc(C)c1S(=O)(=O)Nc1ccc2c(c1)C(=O)N([C@H](C)CO)C[C@@H](C)[C@@H](CN(C)Cc1ccc(Cl)c(Cl)c1)O2 ?
SIRT5 block: 3; DENV2 CPE: -6

Results for CO[C@H]1CN(C)C(=O)c2cc(NC(=O)C3CCC3)ccc2OC[C@@H](C)N(Cc2ccncc2)C[C@@H]1C ?
E-selectin induc: 0; SIRT5 block: -2; DENV2 CPE: 52*

Results for CC1=NN(C(N)=S)C(=O)C1N=Nc1cccc(C)c1 (centres undefined) ?
E-selectin induc: 1; SIRT5 block: -4; DENV2 CPE: -1

How did O=C(C[C@@H]1CC[C@H]2[C@@H](COC[C@@H](O)CN2C(=O)c2cccnc2)O1)NCc1ccc(-c2ccccc2)cc1 do in these assays?
E-selectin induc: 0; SIRT5 block: 0; DENV2 CPE: 27*

Results for COCC(=O)N1C[C@@H](C)[C@H](OC)CN(C)C(=O)c2cc(NC(=O)C3CCC3)ccc2OC[C@@H]1C ?
E-selectin induc: 0; SIRT5 block: 2; DENV2 CPE: 23*

Results for O=C(COC(=O)c1nc(Cl)ccc1Cl)c1ccccc1Cl ?
SIRT5 block: 1; DENV2 CPE: 7

Results for O=C(c1cccc(F)c1)N1CC(=O)N2[C@@H](CO)[C@@H](c3ccc(-c4ccccc4F)cc3)[C@@H]2C1 ?
E-selectin induc: 0; SIRT5 block: 0; DENV2 CPE: 16

Results for COc1ccccc1NC(=O)Cc1ccc(-c2ccccc2)cc1 ?
E-selectin induc: 0; SIRT5 block: -3; DENV2 CPE: -4

Results for C[C@H](NC(=O)C[C@@H]1CC[C@H]2[C@@H](COC[C@@H](O)CN2Cc2ccc(C(F)(F)F)cc2)O1)c1ccccc1 ?
E-selectin induc: 0; SIRT5 block: 17*; DENV2 CPE: -6

What do the screens show for `COc1ccc(NC(=O)Nc2ccc3c(c2)C(=O)N([C@H](C)CO)C[C@@H](C)[C@@H](CN(C)Cc2ccc(-c4ccccc4)cc2)O3)cc1`?
E-selectin induc: -1; SIRT5 block: 19*; DENV2 CPE: 13

How did Cc1noc(C)c1NC(=O)N(C)C[C@H]1OCCCC[C@@H](C)Oc2ccc(NS(=O)(=O)c3c(C)noc3C)cc2C(=O)N([C@H](C)CO)C[C@H]1C do in these assays?
E-selectin induc: 0; SIRT5 block: -3; DENV2 CPE: 1

What do the screens show for `CC(=O)N1CC2(C1)[C@H](c1ccccc1)[C@H](CO)N2Cc1ccccc1`?
E-selectin induc: 0; SIRT5 block: -5; DENV2 CPE: -1

Results for CC1(C(=O)NCc2ccccc2)CN(S(C)(=O)=O)CC(=O)N1CCc1ccc(O)cc1 (centres undefined) ?
E-selectin induc: 0; SIRT5 block: -4; DENV2 CPE: 26*

How did COc1ccc(S(=O)(=O)Nc2ccc3c(c2)C(=O)N([C@@H](C)CO)C[C@H](C)[C@@H](CN(C)Cc2ccc4c(c2)OCO4)OCCCC[C@@H](C)O3)cc1 do in these assays?
E-selectin induc: 0; SIRT5 block: -1; DENV2 CPE: 24*

Results for O=C(C[C@H]1CC[C@@H]2[C@H](COC[C@@H](O)CN2S(=O)(=O)c2ccc(F)cc2)O1)NCc1ccc(Cl)c(Cl)c1 ?
E-selectin induc: 0; SIRT5 block: -1; DENV2 CPE: -2

Source: PubChem BioAssay (Broad Institute)
